Results from different studies.
Compare with care: the assays were run in different laboratories.
Effect on: metabolic stability
Species: human

SMILES	medium	concentration	time	pH	half-life
COc1ccc2cc(C(=O)Nc3ccc4c(c3)CN(C3CCC(=O)NC3=O)C4=O)ccc2c1 (stereo not shown)	liver microsomes	2 µM	1 h	–	3.8 min
CC(C)NCC(O)COc1cccc2ccccc12 (stereo not shown)	liver microsomes	1 µM	–	–	57.8 min
C[C@H](CCCOc1cccc(CO)c1)[C@H]1CC[C@H]2[C@@H]3CC=C4C[C@@H](O)CC[C@]4(C)[C@H]3CC[C@]12C	liver microsomes	1 µM	–	pH 7.4	330 min
C/C=C/C[C@H](C)[C@@H](OC)[C@@H](C)[C@H](O)C[C@H]1OC(=O)C=C[C@H]1CC	liver microsomes	–	–	–	6.7 min
CCCCCCCc1c(C)nc2cc(OC)ccc2c1O	liver microsomes	1 µM	–	–	10.2 min
CCCCOC(=O)NS(=O)(=O)c1sc(CC(C)C)cc1-c1ccc2c(c1)CN(C(C)=O)C2	liver microsomes	1 µM	–	pH 7.4	2.4 min
Cc1ccc(S(=O)(=O)Nc2cccc(-c3nnn[nH]3)c2)cc1C	liver microsomes	–	–	–	2 min
CCSC1CC(=O)C(C)(CCC(=O)Nc2c(O)ccc(C(=O)O)c2O)C2C3CC4CC12CC4(C)O3 (stereo not shown)	liver microsomes	–	–	–	22 min
CC[C@@H]1C=CC(=O)O[C@@H]1C[C@@H](O)[C@H](C)[C@H](OC)[C@@H](C)Cc1ccc(F)cc1	liver microsomes	–	–	–	3.3 min
CCCCOC(=O)NS(=O)(=O)c1sc(CC(C)C)cc1-c1ccc2c(c1)CN(C(C)=O)CC2	liver microsomes	1 µM	–	pH 7.4	5.4 min
CCCN(C)Cc1cc(-c2[nH]c3cccc(F)c3c(=O)c2C)ccc1Cc1ccc(OC(F)(F)F)cc1	liver microsomes	–	–	–	1.67 min
CC[C@@H]1C=CC(=O)O[C@@H]1C[C@@H](O)[C@H](C)[C@H](OC)[C@@H](C)Cc1ccccc1	liver microsomes	–	–	–	5.4 min
O=C1CCN(C(=O)Nc2ccc(F)c(C(F)F)c2)[C@@H]2CCCC[C@H]12	liver microsomes	–	–	–	> 56 min
CCCCOC(=O)NS(=O)(=O)c1sc(CC(C)C)cc1-c1ccc2c(c1)CCN(C(C)=O)C2	liver microsomes	1 µM	–	pH 7.4	8.7 min
CCN(CC)CCNC(=O)c1c(C)[nH]c(/C=C2\C(=O)Nc3ccc(F)cc32)c1C	liver microsomes	1 µM	–	pH 7.4	37.4 min
O=C(OC(C(F)(F)F)C(F)(F)F)N1Cc2ccc(OCCN3CCOCC3)cc2C1	liver microsomes	–	–	–	40 min
CCS(=O)(=O)Nc1cccc(-c2cn(C)c(=O)c3ccccc23)c1	liver microsomes	–	–	–	315 min
CCOc1ccc2ccc(=O)oc2c1	liver microsomes	1 µM	–	pH 7.4	10 min
O=C(O)Cc1ccccc1Nc1c(Cl)cccc1Cl	hepatocytes	1 µM	–	–	18.4 min
Cc1cnc(Nc2ccc(C(=O)NC3CCNCC3)c(F)c2)nc1Nc1cc(NS(=O)(=O)C(C)(C)C)cc(C(=O)NCCOCCOCCOCCC(=O)N2CCC(NC(=O)c3ccc(Nc4ncc(C)c(Nc5ccc(Cl)c(NS(=O)(=O)C(C)(C)C)c5)n4)cc3F)CC2)c1	liver microsomes	–	–	–	8.2 min
CNS(=O)(=O)Cc1ccc2[nH]cc(CCN(C)C)c2c1	hepatocytes	5 µM	–	–	448 min
O=C(NC1CCC1)c1ccc2nc(-c3cccc(NS(=O)(=O)NCCN4CCCCC4)c3)cn2c1	liver microsomes	1 µM	–	–	21 min
COc1ccc(CNc2c(CO)cnc3c(C4CC4)cc(C#N)cc23)cc1Cl	liver microsomes	–	–	–	19.5 min
O=C(CC1Cc2ccccc2C1)N[C@H](CN1CCCC1)[C@H](O)c1ccc2c(c1)OCCO2	liver microsomes	–	–	–	28 min
O=C(N[C@H](Cc1c[nH]c2ccccc12)C(=O)Nc1ccncc1)c1ccc(-c2cc(F)ccc2F)cc1F	liver microsomes	–	–	–	17 min
Cc1cccc(-n2ncc(Cl)c(Cl)c2=O)c1	liver microsomes	–	–	–	6.6 min
Cc1ccc(S(=O)(=O)Nc2cccc(-c3nnn[nH]3)c2)cc1C(F)(F)F	liver microsomes	–	–	–	4 min
CCCCOC(=O)NS(=O)(=O)c1sc(CC(C)C)cc1-c1ccc(OC(F)(F)F)c(Cn2ccnc2)c1	liver microsomes	1 µM	–	pH 7.4	10 min
